Experimental findings from ChEMBL document CHEMBL1135992, “Quantitative structure-activity relationship analysis of functionalized amino acid anticonvulsant agents using k nearest neighbor and simulated annealing PLS methods” (2002) are described below.

Assay type in all cases: functional
Assay [1] relates to Mus musculus. As to the kind of experiment: Anticonvulsant activity in mice following i.p. treatment and Maximal Electroshock Seizure (MES) test. An outline of the steps:
(§1)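 Mice (18–25 g) received the compound ip as a suspension in 0.5% (w/v) methylcellulose in water. A 60-cycle alternating current of 50 mA was applied for 0.2 s. Protection was defined as abolition of the hindlimb tonic extensor component. […] ED50 and 95% confidence interval were calculated by Finney's methods.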

Assay [2] concerns Mus musculus. Kind of assay: In vivo anticonvulsant activity in male albino mice using the maximal electroshock (MES) test after intraperitoneal administration; value ranges from 34.9-54.3. The settings on record: ip. An outline of the steps: (§2)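 Mice (18–25 g) received the test agent intraperitoneally as a suspension in 0.5% (w/v) methylcellulose in water. A 60-cycle alternating current at 50 mA was applied for 0.2 s, and protection meant abolition of the hindlimb tonic extensor component. The ED50 was determined at the time of peak effect in groups of at least eight mice. At least two doses fell between 100% and 0% protection, and the 95% confidence interval was calculated by Finney's method.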
In general terms: In the maximal electroshock model the usual endpoint is tonic extension of the hind limbs.

Assay [3] has as its system Mus musculus. As to the kind of experiment: In vivo anticonvulsant activity in male albino mice using the maximal electroshock seizure(MES) test upon intraperitoneal administration, expressed as logarithm of effective dose. An outline of the steps:
as §2

Assay [4] deals with Mus musculus. As to the kind of experiment: In vivo anticonvulsant activity in male albino mice using the maximal electroshock (MES) test after intraperitoneal administration (exp 1). The settings on record: ip. An outline of the steps:
as §1

Assay [5] concerns Mus musculus. As to the kind of experiment: In vivo anticonvulsant activity in male albino mice using the maximal electroshock (MES) test after intraperitoneal administration (exp 2). The settings on record: ip. An outline of the steps: as §1
The test system of assay [6] is Mus musculus. As to the kind of experiment: In vivo anticonvulsant activity in male albino mice using the maximal electroshock seizure(MES) test upon intraperitoneal administration (exp 1). The settings on record: ip. An outline of the steps: as §1
Assay [7] deals with Mus musculus. As to the kind of experiment: In vivo anticonvulsant activity in male albino mice using the maximal electroshock seizure(MES) test upon intraperitoneal administration (exp 2). The settings on record: ip. An outline of the steps:
as §1

The test system of assay [8] is Mus musculus. As to the kind of experiment: In vivo anticonvulsant activity in male albino mice using the maximal electroshock seizure(MES) test upon intraperitoneal administration, expressed as logarithm of effective dose; value ranges from 2.58 to 3.06. An outline of the steps:
as §2

The subject of assay [9] is Mus musculus. Kind of assay: In vivo anticonvulsant activity in male albino mice using the maximal electroshock (MES) test after intraperitoneal administration; value ranges from 85.7-151. The settings on record: ip.
Assay [10] concerns Mus musculus. Kind of assay: In vivo anticonvulsant activity in male albino mice using the maximal electroshock seizure(MES) test upon intraperitoneal administration; value ranges from 15 to 19. The settings on record: ip.
Assay [11] concerns Mus musculus. Kind of assay: In vivo anticonvulsant activity in male albino mice using the maximal electroshock seizure(MES) test upon intraperitoneal administration; value ranges from 46 to 61. The settings on record: ip.
The test system of assay [12] is Mus musculus. Kind of assay: In vivo anticonvulsant activity in male albino mice using the maximal electroshock seizure(MES) test upon intraperitoneal administration, expressed as logarithm of effective dose; value ranges from 2.01 to 2.63.

In the case of `CC(=O)NC(C(=O)NCc1ccccc1)N(C)C` (configuration not stated), the “Log ED50” value in assay [1] stood at 2.26 uM kg-1.

Take `CC(=O)NC(N)C(=O)NCc1ccccc1` (configuration not stated): the “Log ED50” value in assay [1] is given as 2.47 uM kg-1.

As to `CC(=O)NC(C(=O)NCc1ccccc1)N(N)c1ccccc1` (configuration not stated), it took a dose of 42.8 mg/kg to reach the 50% effect level in assay [2] (ED50). In assay [1], the “Log ED50” value amounted to 2.14 uM kg-1.

`CC(=O)NC(C(=O)NCc1ccccc1)c1cccs1` (configuration not stated): the “Log ED50” value in assay [3] was found to be 2.19 uM kg-1.

Consider `CC(=O)NC(C(=O)NCc1cc(F)ccc1F)c1ccco1` (configuration not stated), for which the “Log ED50” value in assay [3] was 1.89 uM kg-1.

With `CC(=O)NC(C(=O)NCc1ccccc1)c1ccc(C)[nH]1` (configuration not stated), the “Log ED50” value in assay [3] is on record as 2.12 uM kg-1.

As for `CC(=O)NC(C(=O)NCc1ccc(F)cc1)c1ccco1` (configuration not stated), in assay [3], the “Log ED50” value stood at 1.64 uM kg-1.

Take `CC(N)C(=O)NCc1ccccc1` (configuration not stated): the ED50 in assay [4] was more than 100 mg/kg; in [5] it was less than 300 mg/kg. Moreover, the “Log ED50” value in assay [1] came to 3.23 uM kg-1.

For `CC(=O)NC(C(=O)NCc1ccccc1)n1cccc1` (configuration not stated), the “Log ED50” value in [1] turned out to be 2.47 uM kg-1.

Take `CC(=O)NC(C(=O)NCc1ccccc1)c1ncccn1` (configuration not stated): the “Log ED50” value in assay [3] worked out at 1.46 uM kg-1.

Turning to `CCC(=O)NC(COC)C(=O)NCc1ccccc1` (configuration not stated), the figures for the ED50 in assay [6] and in assay [7] were more than 100 mg/kg and less than 300 mg/kg, respectively. For the same molecule, in [8], the “Log ED50” value came out at 3.06 uM kg-1.

Regarding `C/C(S)=N\C(C(=O)NCc1ccccc1)c1ccco1` (configuration not stated), in [3], the “Log ED50” value stood at 1.8 uM kg-1.

Regarding `CC(=O)NC(C(=N)NO)C(=O)NCc1ccccc1` (configuration not stated), in assay [9], the 50% effect level (ED50) was put at a dose of 112 mg/kg. Also, the “Log ED50” value in assay [1] worked out at 2.63 uM kg-1.

Take `CC(=O)NC(C(=O)NCc1cccc(F)c1)c1ccco1` (configuration not stated): the “Log ED50” value in assay [3] came out at 1.66 uM kg-1.

Turning to `C=CCC(NC(C)=O)C(=O)NCc1ccccc1` (configuration not stated), the “Log ED50” value in assay [3] was 2.16 uM kg-1.

In the case of `CC(=O)NC(C(=O)NCc1ccccc1)c1ccccc1` (configuration not stated), the “Log ED50” value in assay [3] is 2.06 uM kg-1.

On to `CON(C)C(NC(C)=O)C(=O)NCc1ccccc1` (configuration not stated), for which the “Log ED50” value in assay [1] is 1.4 uM kg-1.

In the case of `CCOCC(NC(C)=O)C(=O)NCc1ccccc1` (configuration not stated), it took a dose of 17 mg/kg to reach the 50% effect level in assay [10] (ED50). The “Log ED50” value in assay [3] is listed as 1.81 uM kg-1.

For the molecule `CONC(NC(C)=O)C(=O)NCc1ccccc1` (configuration not stated), the “Log ED50” value in assay [1] is given as 1.39 uM kg-1.

As to `COCC(NC(C)=O)C(=O)N(C)Cc1ccccc1` (configuration not stated), the figures for the median effective dose (ED50) in assay [6] and in [7] were more than 100 mg/kg and less than 300 mg/kg, respectively. Also, in [8], the “Log ED50” value turned out to be 3.06 uM kg-1.

For `CC(=O)NC(O)C(=O)NCc1ccccc1` (configuration not stated), in assay [1], the “Log ED50” value was determined as 2.56 uM kg-1.

With `COC(NC(C)=O)C(=O)NCc1ccccc1` (configuration not stated), the “Log ED50” value in [1] worked out at 2.62 uM kg-1.

For the molecule `CCNC(NC(C)=O)C(=O)NCc1ccccc1` (configuration not stated), the “Log ED50” value in assay [1] came out at 2.23 uM kg-1.

For `CC(=O)NC(NNC(=O)OCc1ccccc1)C(=O)NCc1ccccc1` (configuration not stated), in assay [1], the “Log ED50” value was determined as 2.18 uM kg-1.

Consider `CNC(NC(C)=O)C(=O)NCc1ccccc1` (configuration not stated), for which the “Log ED50” value in assay [1] was 2.28 uM kg-1.

As to `CCOC(NC(C)=O)C(=O)NCc1ccccc1` (configuration not stated), the “Log ED50” value in assay [1] was found to be 2.39 uM kg-1.

In the case of `CC(=O)NC(C(=O)NCc1ccccc1)c1ccc[nH]1` (configuration not stated), the “Log ED50” value in assay [3] is reported as 1.77 uM kg-1.

For the molecule `CC(=O)NC(C(=O)NCc1ccccc1)c1ccco1` (configuration not stated), in assay [3], the “Log ED50” value is 1.58 uM kg-1.

The molecule `O=C(NCc1ccccc1)C1CCCCN1` (configuration not stated) yielded a median effective dose (ED50) in assay [11] of 53 mg/kg. For the same molecule, the “Log ED50” value in assay [3] stood at 2.38 uM kg-1.

`COCC(NC=O)C(=O)NCc1ccccc1` (configuration not stated): the ED50 is more than 30 mg/kg in assay [6] and less than 100 mg/kg in assay [7]. For the same molecule, the “Log ED50” value in assay [12] is reported as 2.63 uM kg-1.

In general, ED50 refers to the dose that gives a 50% effect, or the effect in half of the subjects.
